Compound activity (PubChem BioAssay)
PRMT1 FP inh: PRMT1 (human) inhibition, primary screen. Q99873. recombinant PRMT1, activity-based probe fluorescence polarization. inhibition, % at 2.79 µM. actives 1.3% (n = 370,000);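 active means inhibition above about 21% made by adding two undisclosed values, limit read from the data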
LEDGF integ inh: blocks HIV-1 LEDGF/p75-dependent DNA integration; TR-FRET IN-LEDGF/p75 DNA integration, Eu/Cy5; inhibition, % at 3.7 µM; actives 0.64% (n = 370,000); AID 743269;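 active means inhibition above the screen-wide mean plus 3 SD, cut at about 13% in these data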;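 further: signal is the Cy5 over europium emission ratio at 671 and 618 nm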
SIAE inh: blocks human sialic acid acetylesterase. actives 0.69% (n = 370,000). AID 1053197. SIAE FP-Rh probe binding, fluorescence polarization. Q9HAT2. inhibition, % at 9.66 µM;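 active means inhibition above a cutoff: mean of compounds within the control limits plus 3 SD of those, cut at about 17% in these data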
Target sequence (Q9HAT2 whole entry, looked up): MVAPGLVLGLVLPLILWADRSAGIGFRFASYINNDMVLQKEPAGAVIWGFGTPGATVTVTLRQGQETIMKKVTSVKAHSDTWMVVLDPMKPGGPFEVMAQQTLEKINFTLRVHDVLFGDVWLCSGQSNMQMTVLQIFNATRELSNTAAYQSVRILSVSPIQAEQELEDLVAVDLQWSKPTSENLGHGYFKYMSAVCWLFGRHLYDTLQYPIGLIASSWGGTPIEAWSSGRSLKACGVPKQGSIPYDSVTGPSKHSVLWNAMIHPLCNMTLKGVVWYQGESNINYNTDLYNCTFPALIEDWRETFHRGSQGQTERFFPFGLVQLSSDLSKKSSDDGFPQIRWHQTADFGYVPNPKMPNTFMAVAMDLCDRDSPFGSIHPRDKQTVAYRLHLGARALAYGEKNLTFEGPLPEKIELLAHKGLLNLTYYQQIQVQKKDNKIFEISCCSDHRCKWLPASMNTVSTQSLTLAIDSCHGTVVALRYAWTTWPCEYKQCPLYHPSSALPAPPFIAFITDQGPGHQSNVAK
TDP2 inh: TDP2 (human) inhibition, absorbance primary screen; O95551; recombinant TDP2, T5PNP hydrolysis, p-nitrophenol absorbance 415 nm; inhibition, % at 12.8 µM; actives 0.34% (n = 370,000); AID 720702;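 active means inhibition above the mean of all tested compounds plus 3 SD, set per campaign, cut at about 25% in these data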
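Assay system: Recombinant human TDP2 | Quantity: 120 nM TDP2 per well | Incubation: 2 h at 37 °C | Signal: Epi absorbance | Evaluation: Percent inhibition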
MBD2 DNA inh: blocks human MBD2 binding to methylated DNA; Q9UBB5; TR-FRET, MBD2 binding to methylated oligonucleotide; inhibition, % at 4.4 µM; actives 0.31% (n = 370,000); AID 686964; in the data active means inhibition above about 13%
UHRF1 binding: blocks human UHRF1 binding to methylated DNA | Q96T88 | UHRF1 binding to methylated oligo, TR-FRET | inhibition, % at 4.4 µM | actives 0.75% (n = 370,000); in the data active means inhibition above about 21%;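 further: UHRF1 SRA domain binding a hemimethylated CpG hairpin DNA probe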
A number is an active result. Only some compounds are listed: those with a hit (about 3.3% of all), similar ones and a draw of the others.

How did CCOC(=O)Cc1csc(NC(=O)c2c(C)noc2C)n1 do in these assays?
PRMT1 FP inh: inactive; LEDGF integ inh: inactive; SIAE inh: inactive; TDP2 inh: inactive; MBD2 DNA inh: inactive; UHRF1 binding: 24

What do the screens show for `O=C(CC1CCCC1)NNC(=O)c1ccccc1O`?
PRMT1 FP inh: inactive; LEDGF integ inh: inactive; SIAE inh: inactive; TDP2 inh: inactive; MBD2 DNA inh: inactive; UHRF1 binding: 36.2

How did COCCN(C(=O)CN1CCc2ccccc21)c1c(N)n(Cc2ccccc2)c(=O)[nH]c1=O do in these assays?
PRMT1 FP inh: inactive; LEDGF integ inh: inactive; SIAE inh: inactive; TDP2 inh: inactive; MBD2 DNA inh: inactive; UHRF1 binding: 41.2

What do the screens show for `COc1ccc(CNC(=O)N[C@@H](CC(C)C)C(=O)O)cc1OC`?
PRMT1 FP inh: inactive; LEDGF integ inh: inactive; SIAE inh: inactive; TDP2 inh: inactive; MBD2 DNA inh: inactive; UHRF1 binding: 26

What do the screens show for `COCCCNC(=O)/C(C#N)=C/c1c(N2CCN(C)CC2)nc2c(C)cccn2c1=O`?
PRMT1 FP inh: inactive; LEDGF integ inh: inactive; SIAE inh: inactive; TDP2 inh: inactive; MBD2 DNA inh: inactive; UHRF1 binding: 52

What do the screens show for `COc1cccc2c(=O)n(CC(=O)N3CCC(C)CC3)ccc12`?
PRMT1 FP inh: inactive; LEDGF integ inh: inactive; SIAE inh: inactive; TDP2 inh: inactive; MBD2 DNA inh: inactive; UHRF1 binding: 93

What do the screens show for `O=C(O)c1ccccc1C(=O)c1ccc(Sc2ccc(Cl)cc2)c([N+](=O)[O-])c1`?
PRMT1 FP inh: inactive; LEDGF integ inh: inactive; SIAE inh: inactive; TDP2 inh: inactive; MBD2 DNA inh: inactive; UHRF1 binding: 21

Results for COc1ccc(-c2c(C)n([O-])c(C)c(C)[n+]2=O)cc1OC ?
PRMT1 FP inh: inactive; LEDGF integ inh: inactive; SIAE inh: inactive; TDP2 inh: inactive; MBD2 DNA inh: inactive; UHRF1 binding: 23

Results for O=C(C1=C(O)C(=O)N(CCc2ccccc2)C1c1ccncc1)c1cc2ccccc2o1 (stereo not given) ?
PRMT1 FP inh: inactive; LEDGF integ inh: inactive; SIAE inh: inactive; TDP2 inh: inactive; MBD2 DNA inh: inactive; UHRF1 binding: inactive

How did COc1cc2c(cc1NC(=O)CSc1nnc(-c3cccnc3)n1-c1ccc(Br)cc1)oc1ccccc12 do in these assays?
PRMT1 FP inh: inactive; LEDGF integ inh: inactive; SIAE inh: inactive; TDP2 inh: inactive; MBD2 DNA inh: inactive; UHRF1 binding: inactive

How did O=C(CCc1nnc2ccc(N3CCCCC3)nn12)NCc1ccco1 do in these assays?
PRMT1 FP inh: inactive; LEDGF integ inh: inactive; SIAE inh: inactive; TDP2 inh: inactive; MBD2 DNA inh: inactive; UHRF1 binding: 25

What do the screens show for `Cc1cc(NC(=S)Nc2cccc3ccccc23)n[nH]1`?
PRMT1 FP inh: 23.3; LEDGF integ inh: inactive; SIAE inh: inactive; TDP2 inh: inactive; MBD2 DNA inh: inactive; UHRF1 binding: inactive

What do the screens show for `O=C(OCC#CCSc1nnc(-c2ccc3ccccc3c2)o1)c1cccs1`?
PRMT1 FP inh: inactive; LEDGF integ inh: inactive; SIAE inh: inactive; TDP2 inh: inactive; MBD2 DNA inh: inactive; UHRF1 binding: inactive

How did C=CCN(Cc1ccc(OC)cc1OC)C(C#CCCCC)c1ccccc1 (stereo not given) do in these assays?
PRMT1 FP inh: inactive; LEDGF integ inh: inactive; SIAE inh: inactive; TDP2 inh: inactive; MBD2 DNA inh: inactive; UHRF1 binding: inactive

Results for CCOC(=O)C1=C(C)NC(=S)NC1c1ccc(-c2cccc(Cl)c2C)o1 (stereo not given) ?
PRMT1 FP inh: 22; LEDGF integ inh: inactive; SIAE inh: inactive; TDP2 inh: inactive; MBD2 DNA inh: inactive; UHRF1 binding: inactive

Results for COc1cccc(C#Cc2ccc3c(c2)O[C@H](CN(C)S(=O)(=O)c2ccccc2F)[C@H](C)CN([C@H](C)CO)S3(=O)=O)c1 ?
PRMT1 FP inh: inactive; LEDGF integ inh: inactive; SIAE inh: inactive; TDP2 inh: inactive; MBD2 DNA inh: inactive; UHRF1 binding: 21

What do the screens show for `Cc1ccc(NC(=S)N2CCN(c3ccccc3F)CC2)c(C)c1`?
PRMT1 FP inh: inactive; LEDGF integ inh: inactive; SIAE inh: inactive; TDP2 inh: inactive; MBD2 DNA inh: inactive; UHRF1 binding: 24

How did O=C(N[C@H](Cc1ccccc1)C(=O)NCCN1CCOCC1)[C@H]1O[C@@H](n2ccc(=O)[nH]c2=O)[C@H](O)[C@@H]1O do in these assays?
PRMT1 FP inh: inactive; LEDGF integ inh: inactive; SIAE inh: inactive; TDP2 inh: inactive; MBD2 DNA inh: inactive; UHRF1 binding: inactive

Results for Fc1ccc(-c2csc(=S)[nH]2)cc1 ?
PRMT1 FP inh: 22; LEDGF integ inh: inactive; SIAE inh: inactive; TDP2 inh: inactive; MBD2 DNA inh: inactive; UHRF1 binding: inactive

What do the screens show for `COc1cc(O)c(C(C)=O)cc1OC`?
PRMT1 FP inh: inactive; LEDGF integ inh: inactive; SIAE inh: inactive; TDP2 inh: inactive; MBD2 DNA inh: inactive; UHRF1 binding: inactive

How did CN(C)c1ccc(NS(=O)(=O)c2ccc(Cl)cc2)cc1 do in these assays?
PRMT1 FP inh: 23; LEDGF integ inh: inactive; SIAE inh: inactive; TDP2 inh: inactive; MBD2 DNA inh: inactive; UHRF1 binding: inactive

What do the screens show for `Cc1ccccc1C1CCC2(CCC(=O)N2CC[C@@H](O)c2ccccc2)CC1` (stereo not given in full)?
PRMT1 FP inh: inactive; LEDGF integ inh: inactive; SIAE inh: inactive; TDP2 inh: inactive; MBD2 DNA inh: inactive; UHRF1 binding: inactive

What do the screens show for `CCC(CC)C(=O)Nc1cccc(C(=O)Nc2nccs2)c1`?
PRMT1 FP inh: inactive; LEDGF integ inh: inactive; SIAE inh: inactive; TDP2 inh: inactive; MBD2 DNA inh: inactive; UHRF1 binding: inactive

Results for CC(NC(=O)c1ccc(CS(=O)(=O)c2cccc(C(F)(F)F)c2)o1)c1ccc2c(c1)OCCO2 (stereo not given) ?
PRMT1 FP inh: inactive; LEDGF integ inh: inactive; SIAE inh: inactive; TDP2 inh: inactive; MBD2 DNA inh: inactive; UHRF1 binding: 41.5

Results for Cc1cc(NC(=O)CSc2nc3cc(Cl)ccc3o2)no1 ?
PRMT1 FP inh: inactive; LEDGF integ inh: inactive; SIAE inh: inactive; TDP2 inh: inactive; MBD2 DNA inh: inactive; UHRF1 binding: inactive

Results for COC(=O)C1CN(CCO)CCS(=O)(=O)N1Cc1cn(Cc2ccc(C)cc2)nn1 (stereo not given) ?
PRMT1 FP inh: inactive; LEDGF integ inh: inactive; SIAE inh: inactive; TDP2 inh: inactive; MBD2 DNA inh: inactive; UHRF1 binding: inactive

What do the screens show for `Oc1ccc(C2CNCCc3c2cc(O)c(O)c3Cl)cc1` (stereo not given)?
PRMT1 FP inh: inactive; LEDGF integ inh: inactive; SIAE inh: inactive; TDP2 inh: inactive; MBD2 DNA inh: inactive; UHRF1 binding: inactive

What do the screens show for `CN(C)c1ccc(/C=N/NC(=O)CCCO)cc1`?
PRMT1 FP inh: inactive; LEDGF integ inh: inactive; SIAE inh: inactive; TDP2 inh: inactive; MBD2 DNA inh: inactive; UHRF1 binding: inactive

What do the screens show for `COc1ccc(C2C(C(=O)Nc3ccccc3)=C(C)N=C3SCC(=O)N32)cc1` (stereo not given)?
PRMT1 FP inh: inactive; LEDGF integ inh: inactive; SIAE inh: inactive; TDP2 inh: inactive; MBD2 DNA inh: inactive; UHRF1 binding: inactive
